Rows were chosen to be rich in hits. Some 2.8% of all compounds tested hit in one or more screens of this group.
HTRA1 inh – HTRA1 serine protease inhibitors, primary screen, biochemical, fluorescence polarization, HTS. Q92743. recombinant HTRA1, FP-rhodamine activity-based probe. inhibition, % at 5.96 µM. 340,000 tested, 0.5% active. AID 504803, 2011; in the data active = inhibition above about 36%;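 also: 0% = enzyme with DMSO and 100% = wells lacking enzyme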
Target sequence (Q92743 whole entry, looked up): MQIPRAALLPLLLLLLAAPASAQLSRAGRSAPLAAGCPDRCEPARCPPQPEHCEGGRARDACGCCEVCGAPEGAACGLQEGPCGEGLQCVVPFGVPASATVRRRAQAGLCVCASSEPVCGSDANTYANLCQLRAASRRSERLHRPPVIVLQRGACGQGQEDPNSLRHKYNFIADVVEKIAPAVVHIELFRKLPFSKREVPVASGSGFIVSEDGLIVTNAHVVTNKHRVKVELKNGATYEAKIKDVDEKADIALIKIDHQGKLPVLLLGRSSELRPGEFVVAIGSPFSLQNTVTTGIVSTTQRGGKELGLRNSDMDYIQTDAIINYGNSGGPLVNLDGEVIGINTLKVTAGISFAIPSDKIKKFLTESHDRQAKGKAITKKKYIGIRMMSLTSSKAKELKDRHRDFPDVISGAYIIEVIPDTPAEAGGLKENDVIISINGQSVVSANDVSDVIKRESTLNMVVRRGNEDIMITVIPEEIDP
PAFAH1B3 inh – PAFAH1B3 enzyme inhibitors, primary screen, biochemical, fluorescence polarization, human; recombinant PAFAH1B3, FP-rhodamine probe; 340,000 tested, 0.28% active; inhibition, % at 3.39 µM;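 active = inhibition above the screen-wide average of all tested compounds plus 3 SD, cut at about 25% in these data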;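 also: 0% = enzyme with DMSO only and 100% = wells lacking PAFAH1B3 protein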
PAFAH2 inh – PAFAH2 enzyme inhibitors, primary screen, biochemical, fluorescence polarization, human | Platelet-activating factor acetylhydrolase 2, cytoplasmic (Homo sapiens), Q99487 | recombinant PAFAH2, FP-rhodamine activity probe | inhibition, % at 3.39 µM | 340,000 tested, 0.99% active;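 active = inhibition above the mean over all tested compounds plus 3 SD, cut at about 30% in these data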;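 also: inhibitors block probe labeling of enzyme so polarization drops; 0% = enzyme with DMSO and 100% = wells lacking PAFAH2 protein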
mABHD4 FP – ABHD4 inhibitors, primary screen, biochemical, fluorescence polarization, mouse; (Lyso)-N-acylphosphatidylethanolamine lipase (Mus musculus), Q8VD66; purified mABHD4, FP-Rh probe fluorescence polarization; inhibition, % at 8.92 µM; 370,000 tested, 0.54% active; AID 720543, 2013;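 active = inhibition exceeding the mean over every tested compound plus 3 SD, cut at about 30% in these data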;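 also: 0% = plate median of compound wells and 100% = S159A mutant with DMSO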
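Assay system: mABHD4 protein; medium: HEPES pH 7.0, NaCl, Pluronic buffer; dosing: 8.92 µM, single dose; schedule: 45 min + 60 min at 25 °C; signal: FP readout, ex 525 nm / em 598 nm; read-out: normalized percent inhibition of probe labeling; repeats: single replicate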
PAFAH1B2 FP inh – PAFAH1B2 enzyme inhibitors, primary screen, biochemical, fluorescence polarization, human | Platelet-activating factor acetylhydrolase IB subunit alpha2 (Homo sapiens), P68402 | recombinant PAFAH1B2, FP-rhodamine activity probe | inhibition, % at 3.39 µM | 340,000 tested, 1.2% active | AID 492953, 2010;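 active = inhibition above the mean of all tested compounds plus 3 SD, cut at about 24% in these data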;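 also: 0% = enzyme with DMSO and 100% = wells lacking PAFAH1B2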
pPAFAH FP inh – pPAFAH enzyme inhibitors, primary screen, biochemical, fluorescence polarization, human. inhibition, % at 3.39 µM. recombinant pPAFAH, FP-rhodamine probe fluorescence polarization. 330,000 tested, 1.5% active. AID 463082, 2010. Platelet-activating factor acetylhydrolase (Homo sapiens), Q13093;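 active = inhibition above the mean inhibition across the screen plus 3 SD, cut at about 25% in these data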;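 also: inhibitors block binding of the rhodamine activity-based probe so polarization drops; 0% = enzyme with DMSO and 100% = wells lacking pPAFAH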
HTRA1 conf – HTRA1 protease inhibitors, retest, confirmation, biochemical, fluorescence polarization | inhibition, % at 5.96 µM | recombinant HTRA1, FP-rhodamine activity-based probe | 1,600 tested, 66% active | shares compounds with HTRA1 inh;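 active = mean inhibition over three repeats above a set limit taken from the earlier primary screen, cut at about 37% in these data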;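 also: 0% = HTRA1 with DMSO and 100% = wells lacking HTRA1; inhibitors block probe binding so polarization drops and inhibition rises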
mABHD4 conf – ABHD4 inhibitors, retest, confirmation, biochemical, fluorescence polarization, mouse. shares compounds with mABHD4 FP. purified mABHD4, FP-Rh probe fluorescence polarization. inhibition, % at 8.92 µM. 1,800 tested, 55% active;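 active = mean inhibition across replicates above the hit cutoff set in the primary screen, cut at about 30% in these data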;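 also: 0% = wild-type ABHD4 with DMSO and 100% = catalytically dead S159A mutant with DMSO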
* = called active by the depositor; nt = no result given.

SMILES	HTRA1 inh	PAFAH1B3 inh	PAFAH2 inh	mABHD4 FP	PAFAH1B2 FP inh	pPAFAH FP inh	HTRA1 conf	mABHD4 conf
CC(=O)C1C(=O)c2c(cccc2[N+](=O)[O-])C1=Nc1ccc(S(N)(=O)=O)cc1 (stereo unspecified)	39*	35*	39*	38*	23	25*	30	34*
Nc1cc2c(cc1O)CCCC2	44*	3	3	30*	9	31*	30	28
CC(=O)N[C@@H](C)CCc1ccc(Oc2ccc(OC(C)C)nc2)cc1	nt	nt	nt	3	nt	nt	nt	nt
CCCC(CCC)=NNc1ccc(S(=O)(=O)Nc2ccccc2OC)cc1[N+](=O)[O-]	-5	5	-2	3	1	-1	nt	nt
COc1ccc(-c2cc(-c3nnc4sc(-c5cccs5)nn34)[nH]n2)cc1	nt	nt	nt	-58	nt	nt	nt	nt
CC(C)CCNC(=O)c1cc(-c2ccco2)nc2ccccc12	-2	0	3	0	-1	-1	nt	nt
COc1ccc(S(=O)(=O)NCc2ccc3c(c2)cc(C)n3C)cc1	40*	-1	19	47*	5	13	0	15
Clc1cccc(Cl)c1C1Nc2cccc3cccc(c23)N1	70*	14	18	72*	2	24	26	48*
Cc1ccc2sc(NNC(=O)c3cc(=O)c4ccccc4o3)nc2c1C	70*	15	6	41*	9	15	132*	59*
CCCNC(=O)C1CC(=O)N(c2ccc(OCc3ccc(F)cc3)cc2)C1 (stereo unspecified)	5	-6	3	7	0	4	nt	nt
COc1cc(C(C[N+](=O)[O-])c2c(C)cc3ccccn23)ccc1O (stereo unspecified)	40*	12	4	30*	5	23	40*	13
COc1ccc(-c2csc(N)n2)cc1	1	8	5	8	11	0	nt	nt
Cc1ccc(C)c(NC(=O)c2cc(-c3ccc(Cl)cc3)nc3ccccc23)c1	nt	nt	nt	4	nt	nt	nt	nt
Clc1cccc(C2Nc3cccc4cccc(c34)N2)c1	9	17	-1	13	2	14	nt	nt
Fc1cccc(Cl)c1C1Nc2cccc3cccc(c23)N1	50*	18	17	57*	-1	13	19	48*
N#CC1=C2N=C(N)c3c(sc4c3CCCCC4)N2C2=C(C(=O)CCC2)C1c1ccccc1 (stereo unspecified)	40*	12	12	32*	7	30*	9	-26
Nc1cc2cccnc2cc1Cl	46*	37*	44*	53*	21	nt	-1	36*
COc1ccc(C)cc1N=Nc1ccc(O)c2ncccc12	86*	3	-2	36*	3	nt	64*	39*
O=[N+]([O-])c1cccc(S(=O)(=O)Nc2ccc(S(=O)(=O)N3CCCC3)cc2)c1	5	5	7	0	4	3	nt	nt
O=C(CCC(=O)N/N=C/c1ccc(Br)s1)NCc1ccccc1	-2	7	3	5	5	19	nt	nt
Cc1cccc(N2C(=O)CCC2=O)c1	-3	-1	9	3	-2	2	nt	nt
S=c1[nH]nc(-c2cc(-c3ccccc3)n[nH]2)n1N=Cc1cccc(OCc2ccccc2)c1	nt	nt	nt	-2	nt	nt	nt	nt
CC(=O)NC(c1ccc(N(C)C)cc1)c1cc(Cl)c2cccnc2c1O (stereo unspecified)	65*	nt	nt	30*	nt	nt	82*	33*
CC(=O)NC(=O)COC(=O)c1ccc2ncsc2c1	6	4	1	1	-3	4	nt	nt
O=C(NCCc1ccccc1)OCc1cn(-c2ccc(F)cc2)nn1	nt	nt	nt	1	nt	nt	nt	nt
SMILES	HTRA1 inh	PAFAH1B3 inh	PAFAH2 inh	mABHD4 FP	PAFAH1B2 FP inh	pPAFAH FP inh	HTRA1 conf	mABHD4 conf
CCCCCCc1cc2cc(C(=O)OCC)c(=O)oc2cc1O	-5	2	8	-8	4	-1	nt	nt
Oc1ccc(NCc2ccccc2OCc2ccccc2F)cc1	63*	11	4	49*	4	31*	21	50*
O=S(c1ccccc1O)S(=O)c1ccccc1O (stereo unspecified)	40*	14	27	37*	9	nt	34	34*
CCOc1cccc(CNc2ccc(O)cc2)c1OCc1ccc(Cl)cc1	49*	8	8	41*	3	33*	19	36*
COc1ccc(C(=O)OCCCN(C)C2CN(Cc3cn(Cc4ccccc4F)nn3)S(=O)(=O)C2)cc1OC (stereo unspecified)	nt	nt	nt	-2	nt	nt	nt	nt
C=CCOc1c(Cl)cc(CNc2ccc(N(C)C)cc2)cc1OC	48*	7	11	40*	4	25*	7	45*
Cn1cc(C(=O)N/N=C/c2c(O)ccc3ccccc23)ccc1=O	62*	6	11	31*	13	19	42*	30*
COc1ccc(CN(C)C(=O)c2ccc(NS(=O)(=O)c3ccc(F)cc3)cc2)c(OC)c1	0	5	2	-12	0	21	nt	nt
O=S(=O)(NCC(c1ccc2c(c1)OCO2)N1CCOCC1)c1ccc(F)cc1 (stereo unspecified)	4	1	-2	2	3	5	nt	nt
Cc1cc2nc3ccc(N(C)C)cc3nc2cc1N	66*	32*	46*	57*	31*	32*	60*	24
CC1(C)CNc2cc(N)ccc2S1	72*	3	1	38*	4	14	13	40*
Cc1cc(NS(=O)(=O)c2ccc(NC(=O)CSc3nnc(-c4ccccn4)n3Cc3ccco3)cc2)nc(C)n1	nt	nt	nt	1	nt	nt	nt	nt
O=C(N/N=C/c1c(O)ccc2ccccc12)c1ccc(Br)o1	48*	35*	14	38*	12	29*	42*	10
